Test results taken from ChEMBL document CHEMBL4665843, “Automated Design of Macrocycles for Therapeutic Applications: From Small Molecules to Peptides and Proteins” (J Med Chem, 2020).
Residues, ends and D or L forms follow the SMILES beside them.

Legend:
[1] = target: Glucagon-like peptide 1 receptor (Homo sapiens, UniProt P43220); experiment: Agonist activity at human GLP-1 receptor expressed in HEK293 cells assessed as induction of cAMP accumulation incubated for 30 mins by HTRF assay; type: functional, cell-based
Chain of Glucagon-like peptide 1 receptor (P43220 whole entry): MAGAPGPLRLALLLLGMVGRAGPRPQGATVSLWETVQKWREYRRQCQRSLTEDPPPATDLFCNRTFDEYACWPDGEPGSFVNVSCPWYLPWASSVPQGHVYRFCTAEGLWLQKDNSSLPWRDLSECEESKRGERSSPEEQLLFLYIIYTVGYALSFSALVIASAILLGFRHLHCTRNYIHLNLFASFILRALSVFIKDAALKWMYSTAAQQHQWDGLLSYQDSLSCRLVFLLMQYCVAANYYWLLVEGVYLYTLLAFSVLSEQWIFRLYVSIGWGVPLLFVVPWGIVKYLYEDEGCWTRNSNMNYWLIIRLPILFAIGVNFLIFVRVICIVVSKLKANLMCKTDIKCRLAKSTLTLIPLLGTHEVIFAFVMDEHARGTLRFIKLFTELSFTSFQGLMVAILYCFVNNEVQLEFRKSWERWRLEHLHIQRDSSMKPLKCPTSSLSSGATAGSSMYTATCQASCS
Outline: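 HEK-293 cells stably expressing human receptor, grown in DMEM/10% FBS, frozen, thawed and washed in HBSS/20 mM HEPES/0.1% HSA; resuspended with 2 mM IBMX. 5000 cells/well incubated with peptide 30 min at room temperature; cAMP by HTRF kit, 1 h with reagents in lysis buffer, 665/620 nm fluorescence ratio.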

Glucagon receptor = Glucagon receptor (Homo sapiens, UniProt P47871); experiment: Agonist activity at human glucagon receptor expressed in HEK293 cells assessed as induction of cAMP accumulation incubated for 30 mins by HTRF assay; type: functional, cell-based
Chain of Glucagon receptor (P47871 whole entry): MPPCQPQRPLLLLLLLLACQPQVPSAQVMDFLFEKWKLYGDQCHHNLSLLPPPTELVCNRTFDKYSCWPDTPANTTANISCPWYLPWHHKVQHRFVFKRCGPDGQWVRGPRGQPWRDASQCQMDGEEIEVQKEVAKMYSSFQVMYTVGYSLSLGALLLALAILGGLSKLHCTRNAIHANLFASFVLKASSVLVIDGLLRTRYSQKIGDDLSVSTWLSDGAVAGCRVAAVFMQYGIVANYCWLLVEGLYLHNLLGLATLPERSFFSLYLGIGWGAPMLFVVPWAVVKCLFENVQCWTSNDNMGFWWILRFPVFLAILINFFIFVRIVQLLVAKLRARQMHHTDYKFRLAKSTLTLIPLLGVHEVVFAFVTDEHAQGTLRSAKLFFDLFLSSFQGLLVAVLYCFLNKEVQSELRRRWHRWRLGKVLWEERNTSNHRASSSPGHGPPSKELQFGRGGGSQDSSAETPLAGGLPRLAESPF

Compound	EC50 [1] [pM]	EC50 (Glucagon receptor) [pM]
CC[C@H](C)[C@H](NC(=O)[C@H](Cc1ccccc1)NC(=O)[C@H](CC(=O)O)NC(=O)[C@H](CCC(N)=O)NC(=O)[C@H](C)NC(=O)[C@H](CCCNC(=N)N)NC(=O)[C@H](CCCNC(=N)N)NC(=O)[C@H](CO)NC(=O)[C@H](CC(=O)O)NC(=O)[C@H](CCSC)NC(=O)[C@H](CCC(N)=O)NC(=O)[C@H](CCCCN)NC(=O)[C@H](CO)NC(=O)[C@H](CC(C)C)NC(=O)[C@H](CC(=O)O)NC(=O)[C@H](CO)NC(=O)[C@@H](NC(=O)[C@H](Cc1ccccc1)NC(=O)[C@@H](NC(=O)CNC(=O)[C@H](CCC(N)=O)NC(=O)[C@@H](CO)NC(=O)[C@@H](N)Cc1cnc[nH]1)[C@@H](C)O)[C@@H](C)O)C(=O)N[C@@H](CCC(=O)O)C(=O)N[C@@H](Cc1c[nH]c2ccccc12)C(=O)N[C@@H](CC(C)C)C(=O)N[C@@H](CCCCN)C(=O)N[C@@H](CC(N)=O)C(=O)NCC(=O)NCC(=O)N1CCC[C@H]1C(=O)N[C@@H](CO)C(=O)N[C@@H](CO)C(=O)NCC(=O)N[C@@H](C)C(=O)N1CCC[C@H]1C(=O)N1CCC[C@H]1C(=O)N1CCC[C@H]1C(=O)N[C@@H](CO)C(N)=O	75.4	122
CC[C@H](C)[C@H](NC(=O)[C@H](Cc1ccccc1)NC(=O)[C@H](CC(=O)O)NC(=O)[C@H](CCC(N)=O)NC(=O)[C@H](C)NC(=O)[C@H](CCCNC(=N)N)NC(=O)[C@H](CCCNC(=N)N)NC(=O)[C@H](CO)NC(=O)[C@H](CC(=O)O)NC(=O)[C@H](CCSC)NC(=O)[C@H](CCC(N)=O)NC(=O)[C@H](CCCCN)NC(=O)[C@H](CO)NC(=O)[C@H](CC(C)C)NC(=O)[C@H](CC(=O)O)NC(=O)[C@H](CO)NC(=O)[C@@H](NC(=O)[C@H](Cc1ccccc1)NC(=O)[C@@H](NC(=O)CNC(=O)[C@H](CCC(N)=O)NC(=O)[C@@H](CO)NC(=O)[C@@H](N)Cc1cnc[nH]1)[C@@H](C)O)[C@@H](C)O)C(=O)N[C@@H](CCC(=O)O)C(=O)N[C@@H](Cc1c[nH]c2ccccc12)C(=O)N[C@@H](CC(C)C)C(=O)N[C@@H](CCCCN)C(=O)N[C@H]1CCCCNC(=O)CC[C@@H](C(=O)NCC(=O)N[C@@H](C)C(=O)N2CCC[C@H]2C(=O)N2CCC[C@H]2C(=O)N2CCC[C@H]2C(=O)N[C@@H](CO)C(N)=O)NC(=O)[C@H](CO)NC(=O)[C@@H]2CCCN2C(=O)CNC(=O)CNC1=O	8.13	59.6
CC[C@H](C)[C@H](NC(=O)[C@H](Cc1ccccc1)NC(=O)[C@H](CC(=O)O)NC(=O)[C@H](CCC(N)=O)NC(=O)[C@H](C)NC(=O)[C@]1(C)CCC/C=C\CCC[C@](C)(NC(=O)[C@H](CCC(N)=O)NC(=O)[C@H](CCCCN)NC(=O)[C@H](CO)NC(=O)[C@H](CC(C)C)NC(=O)[C@H](CC(=O)O)NC(=O)[C@H](CO)NC(=O)[C@@H](NC(=O)[C@H](Cc2ccccc2)NC(=O)[C@@H](NC(=O)CNC(=O)[C@H](CCC(N)=O)NC(=O)[C@@H](CO)NC(=O)[C@@H](N)Cc2cnc[nH]2)[C@@H](C)O)[C@@H](C)O)C(=O)N[C@@H](CC(=O)O)C(=O)N[C@@H](CO)C(=O)N[C@@H](CCCNC(=N)N)C(=O)N1)C(=O)N[C@@H](CCC(=O)O)C(=O)N[C@@H](Cc1c[nH]c2ccccc12)C(=O)N[C@@H](CC(C)C)C(=O)N[C@@H](CCCCN)C(=O)N[C@@H](CC(N)=O)C(=O)NCC(=O)NCC(=O)N1CCC[C@H]1C(=O)N[C@@H](CO)C(=O)N[C@@H](CO)C(=O)NCC(=O)N[C@@H](C)C(=O)N1CCC[C@H]1C(=O)N1CCC[C@H]1C(=O)N1CCC[C@H]1C(=O)N[C@@H](CO)C(N)=O	1.2	8430
CC[C@H](C)[C@H](NC(=O)[C@H](Cc1ccccc1)NC(=O)[C@H](CC(=O)O)NC(=O)[C@H](CCC(N)=O)NC(=O)[C@H](C)NC(=O)[C@]1(C)CCC/C=C/CCC[C@](C)(NC(=O)[C@H](CCC(N)=O)NC(=O)[C@H](CCCCN)NC(=O)[C@H](CO)NC(=O)[C@H](CC(C)C)NC(=O)[C@H](CC(=O)O)NC(=O)[C@H](CO)NC(=O)[C@@H](NC(=O)[C@H](Cc2ccccc2)NC(=O)[C@@H](NC(=O)CNC(=O)[C@H](CCC(N)=O)NC(=O)[C@H](CO)NC(=O)[C@@H](N)Cc2cnc[nH]2)[C@@H](C)O)[C@@H](C)O)C(=O)N[C@@H](CC(=O)O)C(=O)N[C@@H](CO)C(=O)N[C@@H](CCCNC(=N)N)C(=O)N1)C(=O)N[C@@H](CCC(=O)O)C(=O)N[C@@H](Cc1c[nH]c2ccccc12)C(=O)N[C@@H](CC(C)C)C(=O)N[C@@H](CCCCN)C(=O)N[C@@H](CC(N)=O)C(=O)NCC(=O)NCC(=O)N1CCC[C@H]1C(=O)N[C@@H](CO)C(=O)N[C@@H](CO)C(=O)NCC(=O)N[C@@H](C)C(=O)N1CCC[C@H]1C(=O)N1CCC[C@H]1C(=O)N1CCC[C@H]1C(=O)N[C@@H](CO)C(N)=O	0.4	369
CC[C@H](C)[C@H](NC(=O)[C@H](Cc1ccccc1)NC(=O)[C@H](CC(=O)O)NC(=O)[C@@H]1CCC(=O)NCCCC[C@H](NC(=O)[C@H](CC(=O)O)NC(=O)[C@H](CCSC)NC(=O)[C@H](CCC(N)=O)NC(=O)[C@H](CCCCN)NC(=O)[C@H](CO)NC(=O)[C@H](CC(C)C)NC(=O)[C@H](CC(=O)O)NC(=O)[C@H](CO)NC(=O)[C@@H](NC(=O)[C@H](Cc2ccccc2)NC(=O)[C@@H](NC(=O)CNC(=O)[C@H](CCC(N)=O)NC(=O)[C@@H](CO)NC(=O)[C@@H](N)Cc2cnc[nH]2)[C@@H](C)O)[C@@H](C)O)C(=O)N[C@@H](CCCNC(=N)N)C(=O)N[C@@H](CCCNC(=N)N)C(=O)N[C@@H](C)C(=O)N1)C(=O)N[C@@H](CCC(=O)O)C(=O)N[C@@H](Cc1c[nH]c2ccccc12)C(=O)N[C@@H](CC(C)C)C(=O)N[C@@H](CCCCN)C(=O)N[C@@H](CC(N)=O)C(=O)NCC(=O)NCC(=O)N1CCC[C@H]1C(=O)N[C@@H](CO)C(=O)N[C@@H](CO)C(=O)NCC(=O)N[C@@H](C)C(=O)N1CCC[C@H]1C(=O)N1CCC[C@H]1C(=O)N1CCC[C@H]1C(=O)N[C@@H](CO)C(N)=O	6.4	7.8
CC[C@H](C)[C@@H]1NC(=O)[C@H](Cc2ccccc2)NC(=O)[C@@H](NC(=O)[C@H](CCC(N)=O)NC(=O)[C@H](C)NC(=O)[C@H](CCCNC(=N)N)NC(=O)[C@H](CCCNC(=N)N)NC(=O)[C@H](CO)NC(=O)[C@H](CC(=O)O)NC(=O)[C@H](CCSC)NC(=O)[C@H](CCC(N)=O)NC(=O)[C@H](CCCCN)NC(=O)[C@H](CO)NC(=O)[C@H](CC(C)C)NC(=O)[C@H](CC(=O)O)NC(=O)[C@H](CO)NC(=O)[C@@H](NC(=O)[C@H](Cc2ccccc2)NC(=O)[C@@H](NC(=O)CNC(=O)[C@H](CCC(N)=O)NC(=O)[C@H](CO)NC(=O)[C@@H](N)Cc2cnc[nH]2)[C@@H](C)O)[C@@H](C)O)CSCc2cc3cc(c2)CSC[C@@H](C(=O)N2CCC[C@H]2C(=O)N2CCC[C@H]2C(=O)N2CCC[C@H]2C(=O)N[C@@H](CO)C(N)=O)NC(=O)CNC(=O)[C@H](CO)NC(=O)[C@@H](CO)NC(=O)[C@@H]2CCCN2C(=O)CNC(=O)CNC(=O)[C@H](CSC3)NC(=O)[C@H](CCCCN)NC(=O)[C@H](CC(C)C)NC(=O)[C@H](Cc2c[nH]c3ccccc23)NC(=O)[C@H](CCC(=O)O)NC1=O	194	578
CC[C@H](C)[C@H](NC(=O)[C@H](Cc1ccccc1)NC(=O)[C@H](CC(=O)O)NC(=O)[C@H](CCC(N)=O)NC(=O)[C@H](C)NC(=O)[C@H](CCCNC(=N)N)NC(=O)[C@H](CCCNC(=N)N)NC(=O)[C@H](CO)NC(=O)[C@H](CC(=O)O)NC(=O)[C@@H]1CCC(=O)NCCCC[C@H](NC(=O)[C@H](CC(=O)O)NC(=O)[C@H](CO)NC(=O)[C@@H](NC(=O)[C@H](Cc2ccccc2)NC(=O)[C@@H](NC(=O)CNC(=O)[C@H](CCC(N)=O)NC(=O)[C@H](CO)NC(=O)[C@@H](N)Cc2cnc[nH]2)[C@@H](C)O)[C@@H](C)O)C(=O)N[C@@H](CO)C(=O)N[C@@H](CCCCN)C(=O)N[C@@H](CCC(N)=O)C(=O)N1)C(=O)N[C@@H](CCC(=O)O)C(=O)N[C@@H](Cc1c[nH]c2ccccc12)C(=O)N[C@@H](CC(C)C)C(=O)N[C@@H](CCCCN)C(=O)N[C@@H](CC(N)=O)C(=O)NCC(=O)NCC(=O)N1CCC[C@H]1C(=O)N[C@@H](CO)C(=O)N[C@@H](CO)C(=O)NCC(=O)N[C@@H](C)C(=O)N1CCC[C@H]1C(=O)N1CCC[C@H]1C(=O)N1CCC[C@H]1C(=O)N[C@@H](CO)C(N)=O (HELM PEPTIDE1{H.S.Q.G.T.F.T.S.D.K.S.K.Q.E.D.S.R.R.A.Q.D.F.I.E.W.L.K.N.G.G.P.S.S.G.A.P.P.P.S.[am]}$PEPTIDE1,PEPTIDE1,10:R3-14:R3$$$V2.0)	47.5	–
CC[C@H](C)[C@@H]1NC(=O)[C@H](Cc2ccccc2)NC(=O)[C@@H](NC(=O)[C@H](CCC(N)=O)NC(=O)[C@H](C)NC(=O)[C@H](CCCNC(=N)N)NC(=O)[C@H](CCCNC(=N)N)NC(=O)[C@H](CO)NC(=O)[C@H](CC(=O)O)NC(=O)[C@H](CCSC)NC(=O)[C@H](CCC(N)=O)NC(=O)[C@H](CCCCN)NC(=O)[C@H](CO)NC(=O)[C@H](CC(C)C)NC(=O)[C@H](CC(=O)O)NC(=O)[C@H](CO)NC(=O)[C@@H](NC(=O)[C@H](Cc2ccccc2)NC(=O)[C@@H](NC(=O)CNC(=O)[C@H](CCC(N)=O)NC(=O)[C@H](CO)NC(=O)[C@@H](N)Cc2cnc[nH]2)[C@@H](C)O)[C@@H](C)O)CSCc2cccc(c2)CSC[C@@H](C(=O)N2CCC[C@H]2C(=O)N2CCC[C@H]2C(=O)N2CCC[C@H]2C(=O)N[C@@H](CO)C(N)=O)NC(=O)CNC(=O)[C@H](CO)NC(=O)[C@H](CO)NC(=O)[C@@H]2CCCN2C(=O)CNC(=O)CNC(=O)[C@H](CC(N)=O)NC(=O)[C@H](CCCCN)NC(=O)[C@H](CC(C)C)NC(=O)[C@H](Cc2c[nH]c3ccccc23)NC(=O)[C@H](CCC(=O)O)NC1=O (HELM PEPTIDE1{H.S.Q.G.T.F.T.S.D.L.S.K.Q.M.D.S.R.R.A.Q.C.F.I.E.W.L.K.N.G.G.P.S.S.G.C.P.P.P.S.[am]}|CHEM1{[c1cc(C[*:1])cc(C[*:2])c1]}$PEPTIDE1,CHEM1,21:R3-1:R1|PEPTIDE1,CHEM1,35:R3-1:R2$$$V2.0)	24.9	–
